The test system of one experiment is NIH/3T3. Put plainly: MTT cytotoxic bioassay on normal cell line. To be noted: Mus musculus, NIH3T3, 72 h, read-out: IC50 ± SD. Type of experiment: cell-based. Put shortly:
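NIH/3T3 fibroblasts were grown in high-glucose DMEM with 10% FBS and 1% penicillin-streptomycin under humidified 5% CO2. 1.0 × 10^4 cells/well were precultured for 16 h, then exposed for 72 h in fresh medium (reference drug at 1–200 µM). MTT (0.50 mg/ml final) was added for 4 h, and formazan was dissolved in DMSO. A570 − A630 gave % viability. IC50 is mean ± SD of three independent experiments.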

For experiment [1], the target named is T1, DPP4 enzyme (Homo sapiens, UniProt P27487). Description: biochemical. To be noted: read-out: % DPP4 Enzyme Inhibition, at 20 µM.
Experiment [2] has as its target T1, DPP4 enzyme. Put plainly: Kinetic study of DPP4 inhibition. In kind it is biochemical. The method in brief:
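DPP4 inhibition kinetics with fluorogenic substrate H-Gly-Pro-AMC at different substrate-to-enzyme concentration ratios, test compound at four concentrations (0.5, 5, 25 and 50 µM). Double-reciprocal plots of 1/velocity vs 1/[substrate] fitted by weighted least squares, assuming velocity variance is a constant percentage of v. Lineweaver–Burk slopes were replotted against inhibitor concentration, and Ki was taken as the negative X-axis intercept.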

From publication PMC11532418 (Scientific Reports, 2024) come the findings set out here.

Structures are written as SMILES.

Usually IC50 stands for the concentration at which inhibition is half-maximal. For orientation: inhibition means how much of the control response was suppressed. What is called Ki is the dissociation constant of the complex between target and ligand, obtained from inhibition or displacement. Lower therefore signals tighter binding.

T1 sequence (P27487 whole entry): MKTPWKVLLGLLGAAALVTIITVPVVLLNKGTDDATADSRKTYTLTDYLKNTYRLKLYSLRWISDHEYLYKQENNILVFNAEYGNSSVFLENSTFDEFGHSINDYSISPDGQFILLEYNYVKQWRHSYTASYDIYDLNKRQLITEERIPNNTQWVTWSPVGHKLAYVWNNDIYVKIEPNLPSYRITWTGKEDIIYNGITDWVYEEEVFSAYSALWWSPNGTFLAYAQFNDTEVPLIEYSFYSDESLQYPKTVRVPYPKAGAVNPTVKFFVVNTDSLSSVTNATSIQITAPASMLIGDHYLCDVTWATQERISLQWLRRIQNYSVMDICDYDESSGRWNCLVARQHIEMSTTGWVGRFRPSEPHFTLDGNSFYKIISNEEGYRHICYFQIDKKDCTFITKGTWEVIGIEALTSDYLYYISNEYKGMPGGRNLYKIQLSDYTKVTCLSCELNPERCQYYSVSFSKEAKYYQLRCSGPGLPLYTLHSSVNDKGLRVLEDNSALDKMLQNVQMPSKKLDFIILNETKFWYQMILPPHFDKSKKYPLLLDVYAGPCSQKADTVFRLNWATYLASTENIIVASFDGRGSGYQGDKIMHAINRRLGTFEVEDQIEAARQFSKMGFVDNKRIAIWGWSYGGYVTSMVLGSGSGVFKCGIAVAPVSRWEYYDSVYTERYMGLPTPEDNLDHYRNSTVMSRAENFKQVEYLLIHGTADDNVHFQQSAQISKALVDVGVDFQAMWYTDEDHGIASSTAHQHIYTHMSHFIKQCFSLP

`Cn1c(=O)cc(N2CCC(N)CC2)n(Cc2nc3ccccc3c(=O)n2-c2ccccc2)c1=O` [9a, 6-(4-Aminopiperidin-1-yl)-3-methyl-1-((4-oxo-3-phenyl-3,4-dihydroquinazolin-2-yl)methyl)pyrimidine-2,4(1 H,3 H)-dione]: in the experiment on NIH/3T3, the IC50 was found to be 88.1 ± 3.22 µM.
Same read-out and setting: the same measure for `Cn1c(=O)cc(N2CCC(N)CC2)n(Cc2nc3ccccc3c(=O)n2-c2ccc(F)cc2)c1=O` [9b, 6-(4-Aminopiperidin-1-yl)-1-((3-(4-fluorophenyl)-4-oxo-3,4-dihydroquinazolin-2-yl)methyl)-3-methylpyrimidine-2,4(1 H,3 H)-dione]: 62.9 ± 1.98 µM.
Consider `Cn1c(=O)cc(N2CCC(N)CC2)n(Cc2nc3ccccc3c(=O)n2-c2ccc(Cl)cc2)c1=O` [9c, 6-(4-Aminopiperidin-1-yl)-1-((3-(4-chlorophenyl)-4-oxo-3,4-dihydroquinazolin-2-yl)methyl)-3-methylpyrimidine-2,4(1 H,3 H)-dione], for which the IC50 in the experiment on NIH/3T3 was 72.2 ± 3.91 µM. The inhibition at 20 µM on DPP4 enzyme [1] was over 50%.
For `Cc1ccc(-n2c(Cn3c(N4CCC(N)CC4)cc(=O)n(C)c3=O)nc3ccccc3c2=O)cc1` [9d, 6-(4-Aminopiperidin-1-yl)-3-methyl-1-((4-oxo-3-(p-tolyl)-3,4-dihydroquinazolin-2-yl)methyl)pyrimidine-2,4(1 H,3 H)-dione], in the experiment with NIH/3T3, the IC50 is 39.3 ± 1.05 µM.
On to `Cn1c(=O)cc(N2CCC(N)CC2)n(Cc2nc3ccccc3c(=O)n2-c2cccc(C(F)(F)F)c2)c1=O` [9e, 6-(4-Aminopiperidin-1-yl)-3-methyl-1-((4-oxo-3-(3-(trifluoromethyl)phenyl)-3,4-dihydroquinazolin-2-yl)methyl)pyrimidine-2,4(1 H,3 H)-dione], for which, in the experiment with NIH/3T3, the IC50 is 81.5 ± 5.94 µM.
The same measure, in the same setting: the same measure for `Cn1c(=O)cc(N2CCC(N)CC2)n(Cc2nc3ccccc3c(=O)n2-c2ccc(F)c(Cl)c2)c1=O` [9f, 6-(4-Aminopiperidin-1-yl)-1-((3-(3-chloro-4-fluorophenyl)-4-oxo-3,4-dihydroquinazolin-2-yl)methyl)-3-methylpyrimidine-2,4(1 H,3 H)-dione]: 43.4 ± 1.02 µM; for `Cn1c(=O)cc(N2CCC(N)CC2)n(Cc2nc3ccc(Br)cc3c(=O)n2-c2ccccc2)c1=O` [9g, 6-(4-Aminopiperidin-1-yl)-1-((6-bromo-4-oxo-3-phenyl-3,4-dihydroquinazolin-2-yl)methyl)-3-methylpyrimidine-2,4(1 H,3 H)-dione]: 102 ± 4.05 µM.
On the same count and under the same terms, the same measure for `Cn1c(=O)cc(N2CCC(N)CC2)n(Cc2nc3ccc(Br)cc3c(=O)n2-c2ccc(F)cc2)c1=O` [9h, 6-(4-Aminopiperidin-1-yl)-1-((6-bromo-3-(4-fluorophenyl)-4-oxo-3,4-dihydroquinazolin-2-yl)methyl)-3-methylpyrimidine-2,4(1 H,3 H)-dione]: 89.7 ± 3.76 µM.
Take `Cn1c(=O)cc(N2CCC(N)CC2)n(Cc2nc3ccc(Br)cc3c(=O)n2-c2ccc(Cl)cc2)c1=O` [9i, 6-(4-Aminopiperidin-1-yl)-1-((6-bromo-3-(4-chlorophenyl)-4-oxo-3,4-dihydroquinazolin-2-yl)methyl)-3-methylpyrimidine-2,4(1 H,3 H)-dione]: the Ki at DPP4 enzyme [2] worked out at 12 µM. Moreover, the type of inhibition entry at DPP4 enzyme [2] (Lineweaver-Burk plot) is “competitive”. The IC50 in the experiment on NIH/3T3 turned out to be 76.9 ± 2.58 µM.
With `Cn1c(=O)cc(N2CCC(N)CC2)n(Cc2nc3ccc(Br)cc3c(=O)n2-c2ccc(Br)cc2)c1=O` [9j, 6-(4-Aminopiperidin-1-yl)-1-((6-bromo-3-(4-bromophenyl)-4-oxo-3,4-dihydroquinazolin-2-yl)methyl)-3-methylpyrimidine-2,4(1 H,3 H)-dione], the half-maximal inhibitory concentration (IC50) with NIH/3T3 stood at 91 ± 1.98 µM. In addition, the inhibition at 20 µM at DPP4 enzyme [1] was over 50%.
`Cn1c(=O)cc(N2CCC(N)CC2)n(Cc2nc3ccc(Br)cc3c(=O)n2-c2cccc(F)c2)c1=O` [9k, 6-(4-Aminopiperidin-1-yl)-1-((6-bromo-3-(3-fluorophenyl)-4-oxo-3,4-dihydroquinazolin-2-yl)methyl)-3-methylpyrimidine-2,4(1 H,3 H)-dione]: the IC50 in the experiment with NIH/3T3 came to 68.4 ± 3.01 µM.
The same measure, in the same setting: the same measure for `Cn1c(=O)cc(N2CCC(N)CC2)n(Cc2nc3ccc(Br)cc3c(=O)n2-c2cccc(Br)c2)c1=O` [9l, 6-(4-Aminopiperidin-1-yl)-1-((6-bromo-3-(3-bromophenyl)-4-oxo-3,4-dihydroquinazolin-2-yl)methyl)-3-methylpyrimidine-2,4(1 H,3 H)-dione]: 78.1 ± 2.95 µM.
In the case of `N[C@@H](CC(=O)N1CCn2c(nnc2C(F)(F)F)C1)Cc1cc(F)c(F)cc1F` [Sitagliptin, reference compound], in the experiment on NIH/3T3, the IC50 came to 111 ± 5.85 µM.
